RanGTP-Impb inh = disruptors of Ran-importin-beta complex formation – biochemical, FRET, CFP-Ran, YFP-importin-beta, homogeneous, primary screen; cell-free CFP-Ran/YFP-importin-beta FRET ratio; inhibition, % (no concentration beside the values); 1.1% of 300,000 active; AID 2216;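 active means more than half of the replicate wells show a fall in the fluorescence ratio signal beyond about 16%, limit read from the data, passing the limit was not always enough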;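 further: 0% = DMSO wells and 100% = Ran loaded with GDP instead of GTP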
Wee1 degr inh = blocks degradation of human Wee1 kinase; P30291; HeLa Luc-Wee1K328M stability, luciferase luminescence; 100% = proteasome inhibitor MG132 effect; reporter increase, % at 5 µM; 1.2% of 220,000 active;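 active means activation above the mean of all tested compounds plus 3 SD, set per screening run, cut at about 8.8% in these data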;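 further: cells exposed to compound for 20 h before luminescence read; 0% = DMSO alone and 100% = MG132 at 30 µM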
Runt-SMMHC FRET = blocks binding of human RUNX1 Runt domain to CBFb-SMMHC | Q01196+Q13951 | Cerulean-Runt/Venus-CBFb-SMMHC FRET ratio 530/480, 1 h | inhibition, % at 20 µM | 0.74% of 220,000 active;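 active means mean inhibition across duplicate retests at 20 µM reaching about 50%, limit read from the data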;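 further: 0% = DMSO wells and 100% = wells with excess untagged CBFb-SMMHC; inhibitors lower the FRET ratio by blocking Runt binding to CBFb-SMMHC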
Efa HMGR inh = blocks class II HMG-CoA reductase of Enterococcus faecalis; AID 1066; purified E. faecalis HMGR, NADPH absorbance 340 nm kinetic; 0.41% of 190,000 active; inhibition, % at 10 µM;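 active means inhibition above a set limit, the median over all tested compounds plus 3 SD, cut at about 9.5% in these data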;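 further: enzyme runs in reverse so mevalonate oxidation gives rising NADPH absorbance; 0% = complete reaction with DMSO and 100% = background rate lacking mevalonate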
Runt-CBFb FRET = Runt domain-CBFb interaction inhibition; Q01196+Q13951; Cerulean-Runt/Venus-CBFb FRET ratio 530/480, 1 h; inhibition, % at 20 µM; 0.46% of 220,000 active;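 active means inhibition over about 50% at 20 µM in the single-dose screen, limit read from the data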;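 further: 0% = DMSO wells and 100% = excess unlabeled CBFb competitor control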
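Assay system: Cerulean-Runt domain fusion protein, energy donor; Signal: fluorescence energy transfer, 422 nm excitation, 530/480 nm emission; Timing: 1 h compound exposure, room temperature; Control set: unlabeled CBFb; Medium: Tris buffer pH 7.5 with salts and BSA; Compound: single test concentration of 20 µM, 1% DMSO final; Probe or stimulus: Venus-CBFb 100 nM.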
PHOSPHO1 block = PHOSPHO1 (human) inhibition. Q8TCT1. recombinant PHOSPHO1, absorbance phosphatase assay. inhibition, % at 13.3 µM. 1.1% of 290,000 active. AID 1565; in the data active means inhibition above about 60%
Target sequence (Q8TCT1 whole entry, looked up): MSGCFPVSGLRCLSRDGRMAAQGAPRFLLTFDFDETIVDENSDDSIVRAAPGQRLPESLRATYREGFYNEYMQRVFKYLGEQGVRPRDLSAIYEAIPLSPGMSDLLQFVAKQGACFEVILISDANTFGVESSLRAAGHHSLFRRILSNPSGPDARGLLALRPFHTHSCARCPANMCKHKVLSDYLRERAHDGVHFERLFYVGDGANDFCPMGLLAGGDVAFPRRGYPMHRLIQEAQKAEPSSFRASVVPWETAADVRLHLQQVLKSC
Numbers without * were called inactive; ? = inconclusive; . = no result shown. In the library only some 3.4% were active in any assay of this set; here they are far more common.

SMILES	RanGTP-Impb inh	Wee1 degr inh	Runt-SMMHC FRET	Efa HMGR inh	Runt-CBFb FRET	PHOSPHO1 block
C=CCn1c(=N)c(C(=O)OC)cc2c(=O)n3cccc(C)c3nc21	.	.	58*	.	52*	1
CCN(CC)c1cc(C)c(C#N)c2nc3ccccc3n12	32*	0	90*	.	55*	33
Cc1csc(/C(=N/OC(=O)c2ccco2)C(N)=O)n1	0	8	-5	.	0	-3
N#Cc1c(=O)c2nc(NCc3ccccc3)ncc2n2ccccc12	38*	1	57	5	-14	-11
O=C(CCCN1C(=O)/C(=C\c2cccs2)SC1=S)Nc1ccccn1	-2	1	0	14*	0	-17
Cc1cccn2c(=O)c3cc(C(=O)NCC4CCCO4)n(C)c3nc12 (stereo unspecified)	.	2	.	.	.	.
Cc1ccc2c(c1)-c1c(ssc1=S)C(C)(C)N2C(=O)c1ccco1	-3	0	24	5	35	-8
Cc1ccccc1NC(=O)C1c2cccc[n+]2CC(=O)N1c1c(C)cccc1C (stereo unspecified)	1	6	2	0	16	95*
COc1ccc(N2CCN(C(=O)CSc3nnc(-c4ccc5[nH]c(C)c(C)c5c4)o3)CC2)cc1	1	-1	-1	-1	-1	64*
CCOc1cccc(CNCc2ccncc2)c1	0	.	.	.	.	62*
NS(=O)(=O)c1ccc(NC(=O)CN2CCc3ccccc3C2)cc1	4	.	.	.	.	28
CC(=O)Nc1ccc(C(=O)CSc2nnc(-c3ccc(O)cc3)n2CC2CCCO2)cc1 (stereo unspecified)	3	3	-3	-4	-1	65*
Cn1c(SCC(=O)N2CCCC2=O)nnc1-c1ccccc1F	5	6	-1	19*	-2	-20
COc1ccc(CN2CCC(CO)(Cc3ccccc3C(F)(F)F)CC2)c(F)c1	3	1	2	10*	0	52
CCCN1Cc2cccc(C(=O)NCc3ccc(C)cc3)c2C1=O	-1	9.3*	-2	-2	-7	-19
O=C(COc1ccc2ccc(=O)oc2c1)NC(Cc1ccc(Cl)cc1)C(=O)O (stereo unspecified)	?	.	.	.	.	18
COCCn1c(SCC(=O)c2c(N)n(C)c(=O)n(C)c2=O)nc2ccccc21	-1	-4	-2	-1	1	12
COc1ccc(Cn2c(N)c(C#N)c3nc4ccccc4nc32)cc1OC	11	1	4	-9	12	6
O=c1[nH]c2ccc(S(=O)(=O)N3CCCCC3)cc2s1	-6	.	.	.	.	33
Cc1cc(C)c2nc(N3CCCN(C(=O)c4ccco4)CC3)c(C#N)cc2c1	89*	-2	70*	-1	13	12
Cn1nnnc1SCC1=C(C(=O)O)N2C(=O)C(NC(=O)C3CC3c3ccccc3)C2SC1 (stereo unspecified)	-3	11*	3	-2	7	37
CCSC1=N/C(=C\c2ccc3c(c2)OCO3)C(=O)S1	8	0	-2	3	-1	-19
CC(C(=O)O)n1nc(-c2ccccc2)c2ccccc21 (stereo unspecified)	0	.	.	.	.	9
COc1ccc(S(=O)(=O)N2CCOC2CNC(=O)C(=O)NCC(C)C)cc1OC (stereo unspecified)	?	.	.	.	.	25
Cc1cc(C(=O)OC(C)C(=O)N2CCc3ccccc32)ccc1[N+](=O)[O-] (stereo unspecified)	-3	.	.	.	.	.
SMILES	RanGTP-Impb inh	Wee1 degr inh	Runt-SMMHC FRET	Efa HMGR inh	Runt-CBFb FRET	PHOSPHO1 block
CCOc1cc(C(=O)Nn2cnnc2)cc(OCC)c1OCC	0	8.9*	0	-6	-1	-18
COc1ccc2cc(CCNC(=O)c3cccs3)c(=O)[nH]c2c1	-2	9.5*	1	5	-2	9
Cc1c(OC(C)C(=O)NCc2cccnc2)ccc2c3c(c(=O)oc12)CCCC3 (stereo unspecified)	0	.	.	.	.	12
CCOc1ccc2nc(N3CCC(C(=O)NC4CCCCC4)CC3)sc2c1	0	.	.	.	.	65*
COc1cc(C2C(C#N)=C(N)N(N(C)C)C3=C2C(=O)CC(C)(C)C3)cc(OC)c1OC (stereo unspecified)	3	.	.	.	.	.
Cc1cc(=S)[nH]c2ccccc12	-1	5	8	-5	0	100*
CCCCn1c(N)c(N(CC(C)C)C(=O)CCCc2cccs2)c(=O)[nH]c1=O	-1	.	.	.	.	23

Bioassay records (PubChem)
